Measured values from ChEMBL document CHEMBL1125832, “Synthesis and dopaminergic activity of 3-substituted 1-(aminomethyl)-3,4-dihydro-5,6-dihydroxy-1H-2-benzopyrans: characterization of an auxiliary binding region in the D1 receptor” (J Med Chem, 1991).
pEC50, pKi: −log10 of the molar value.

Key:
[1] = biological target: T1, D(2) dopamine receptor (Rattus norvegicus, UniProt P61169); assay: Concentration required to inhibit 50% dopamine receptor D2 in a cell free homogenate of intermediate lobe of pituitary gland; format: functional
[2] = biological target: T2, D(1A) dopamine receptor (Rattus norvegicus, UniProt P18901); assay: Binding affinity using [125 I] SCH 23982 radioligand competitive binding assay on dopamine receptor D1
[3] = biological target: T1, D(2) dopamine receptor; assay: Binding affinity using [3H]-spiperone radioligand competitive binding assay against dopamine receptor D2
In short: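 Rat striatal membranes in Tris pH 7.4 buffer with salts and ascorbate. [3H]spiperone at 300 pM final; nonspecific binding with 10 μM YM-09151-2. Incubated 20 min at 37 °C, then filtered. Ki derived from IC50 by Cheng-Prusoff.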

[4] = Intrinsic activity relative to dopamine at D-2 receptor.; format: functional
[5] = system: D1 dopamine receptor (Cyprinus carpio); assay: Intrinsic activity measured relative to dopamine on D1C(R) receptor
[6] = biological target: T2, D(1A) dopamine receptor; assay: Inhibition of Dopamine receptor D1 activity by functional cyclase assay using cell free homogenate of rat striatum; format: tissue-based
In short: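 Adenylate cyclase stimulation in cell-free homogenate of rat striatum. EC50 is the concentration giving half-maximal stimulation of cAMP production.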

[7] = system: Rattus norvegicus; assay: Rat rotation experiments were conducted to evaluate rational behavior of the rats by administering at a dose of 30 umol/kg subcutaneously; format: functional
In short: (§1)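 Rats with unilateral 6-hydroxydopamine lesions of the nigrostriatal bundle. Compound given subcutaneously or orally at the stated dose. Net contralateral rotations counted over 2 h after dosing and reported as mean ± SEM; negative values indicate ipsilateral turning.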

[8] = system: Rattus norvegicus; assay: Rat rotation experiments were conducted to evaluate rational behavior of the rats by administering at a dose of 15 umol/kg subcutaneously; format: functional; in short: as §1
[9] = biological target: D(1A) dopamine receptor (Rattus norvegicus) (UniProt P18901); assay: Intrinsic activity was measured in relative to dopamine on D1C(S) receptor
[10] = system: Rattus norvegicus; assay: Rat rotation experiments were conducted to evaluate rational behavior of the rats by administering at a dose of 260 umol/kg subcutaneously; format: functional; in short: as §1
[11] = system: Rattus norvegicus; assay: Rat rotation experiments were conducted to evaluate rational behavior of the rats by administering at a dose of 65 umol/Kg subcutaneously; format: functional; in short: as §1
[12] = system: Rattus norvegicus; assay: Rat rotation experiments were conducted to evaluate rational behavior of the rats by administering at a dose of 130 umol/kg subcutaneously; format: functional; in short: as §1

T2 sequence (P18901 whole entry): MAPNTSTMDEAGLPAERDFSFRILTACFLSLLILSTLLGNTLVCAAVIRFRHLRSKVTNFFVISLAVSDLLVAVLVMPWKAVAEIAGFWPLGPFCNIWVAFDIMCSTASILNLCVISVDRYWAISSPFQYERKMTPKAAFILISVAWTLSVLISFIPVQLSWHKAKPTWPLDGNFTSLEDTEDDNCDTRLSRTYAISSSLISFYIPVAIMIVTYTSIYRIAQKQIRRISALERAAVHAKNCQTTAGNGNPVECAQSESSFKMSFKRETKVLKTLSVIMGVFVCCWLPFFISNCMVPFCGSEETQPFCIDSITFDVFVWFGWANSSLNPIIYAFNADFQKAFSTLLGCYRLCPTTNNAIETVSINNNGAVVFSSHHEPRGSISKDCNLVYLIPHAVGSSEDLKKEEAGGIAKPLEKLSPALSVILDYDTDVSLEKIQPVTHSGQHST
Sequence of D(1A) dopamine receptor (Rattus norvegicus) (P18901 whole entry, looked up): as the sequence (P18901 whole entry) above
T1 sequence (P61169 whole entry): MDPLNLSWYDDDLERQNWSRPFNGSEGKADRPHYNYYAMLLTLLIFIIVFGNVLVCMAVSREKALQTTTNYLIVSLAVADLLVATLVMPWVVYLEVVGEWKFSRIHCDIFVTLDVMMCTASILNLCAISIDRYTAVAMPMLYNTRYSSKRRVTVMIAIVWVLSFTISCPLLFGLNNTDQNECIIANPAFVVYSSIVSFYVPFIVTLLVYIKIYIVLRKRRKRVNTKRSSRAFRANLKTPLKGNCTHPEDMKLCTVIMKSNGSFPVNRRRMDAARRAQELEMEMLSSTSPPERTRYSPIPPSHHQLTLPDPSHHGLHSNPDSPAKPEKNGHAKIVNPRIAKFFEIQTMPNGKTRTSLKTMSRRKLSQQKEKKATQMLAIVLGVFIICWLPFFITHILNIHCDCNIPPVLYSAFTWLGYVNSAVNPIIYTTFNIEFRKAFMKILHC

NC[C@@H]1OC(C23C[C@H]4C[C@@H](C2)C[C@@H](C3)C4)Cc2c1ccc(O)c2O (stereo partly drawn)
pEC50 [1]: < 5.00

NC[C@@H]1OC(CC2CCCC2)Cc2c1ccc(O)c2O (stereo partly drawn)
pKi [2]: 7.52
pEC50 [1]: 6.37
pKi [3]: 6.11
Intrinsic activity [4]: 76%
Intrinsic activity [5]: 124%

OCCCNC[C@@H]1OC(C2CCCCC2)Cc2c1ccc(O)c2O (stereo partly drawn)
pKi [2]: 5.50
pEC50 [1]: < 5.00
pKi [3]: 4.91
Intrinsic activity [5]: 58%

Oc1ccc2c(c1O)CC(C1CCCCC1)O[C@H]2CNC1CC1 (stereo partly drawn)
pKi [2]: 6.48
pEC50 [1]: < 5.00
pKi [3]: 6.20
Intrinsic activity [5]: 71%

C#CCC1Cc2c(ccc(O)c2O)[C@H](CN)O1 (stereo partly drawn)
pKi [2]: 6.39
pEC50 [1]: 6.54
pKi [3]: 5.97
Intrinsic activity [4]: 100%

NC[C@@H]1OC(COCc2ccccc2)Cc2c1ccc(O)c2O (stereo partly drawn)
pKi [2]: 5.64
pEC50 [1]: 6.69
pKi [3]: 6.41
Intrinsic activity [4]: 78%
Intrinsic activity [5]: 107%

Oc1ccc2c(c1O)CC(C1CCCCC1)O[C@H]2CNCc1ccccc1 (stereo partly drawn)
pKi [2]: < 5.00
pEC50 [1]: < 5.00
pKi [3]: 5.61

C#CCNC[C@@H]1OC(C2CCCCC2)Cc2c1ccc(O)c2O (stereo partly drawn)
pKi [2]: 5.33
pEC50 [1]: < 5.00
pKi [3]: 4.94
Intrinsic activity [5]: 87%

NC[C@@H]1OC2(CCCCC2)Cc2c1ccc(O)c2O
pKi [2]: 6.32
pEC50 [1]: 5.18
pKi [3]: 5.33
Intrinsic activity [4]: 56%
Intrinsic activity [5]: 65%

NC[C@@H]1OC(c2ccc(I)cc2)Cc2c1ccc(O)c2O (stereo partly drawn)
pKi [2]: 7.86
pEC50 [1]: < 5.00
pKi [3]: 5.98
Intrinsic activity [5]: 161%

CC[C@H]1Cc2c(ccc(O)c2O)[C@H](CN)O1
pKi [2]: 5.75
pEC50 [1]: 5.29
pKi [3]: < 5.00
Intrinsic activity [4]: 76%
Intrinsic activity [5]: 92%

CNC[C@@H]1OC(C2CCCCC2)Cc2c1ccc(O)c2O (stereo partly drawn)
pKi [2]: 7.85
pEC50 [1]: < 5.00
pKi [3]: 6.14

NC[C@@H]1OC(COc2ccccc2)Cc2c1ccc(O)c2O (stereo partly drawn)
pKi [2]: 6.43
pEC50 [1]: < 5.00
pEC50 [6]: 7.40
pKi [3]: 5.89
Activity [7]: 514
Activity [8]: 467
Intrinsic activity [5]: 51%
Intrinsic activity [9]: 64%

NC[C@@H]1OC(C(c2ccccc2)c2ccccc2)Cc2c1ccc(O)c2O (stereo partly drawn)
pKi [2]: 6.28
pEC50 [1]: < 5.00
pKi [3]: 5.58

C=CCN(C)C[C@@H]1OC(C2CCCCC2)Cc2c1ccc(O)c2O (stereo partly drawn)
pKi [2]: 5.50
pEC50 [1]: < 5.00
pKi [3]: 5.59

CCCCCCC1Cc2c(ccc(O)c2O)[C@H](CN)O1 (stereo partly drawn)
pKi [2]: 6.15
pEC50 [1]: 6.11
pEC50 [6]: 7.63
pKi [3]: 5.26
Intrinsic activity [4]: 80%
Intrinsic activity [5]: 90%
Intrinsic activity [9]: 84%

CCCCC1Cc2c(ccc(O)c2O)[C@H](CN)O1 (stereo partly drawn)
pKi [2]: 6.06
pEC50 [1]: 6.44
pKi [3]: 6.08
Intrinsic activity [4]: 80%
Intrinsic activity [5]: 151%

NC[C@@H]1OC(Cc2ccccc2)Cc2c1ccc(O)c2O (stereo partly drawn)
pKi [2]: 6.35
pEC50 [1]: < 5.00
pKi [3]: 5.83
Intrinsic activity [5]: 93%

NC[C@@H]1OC(c2ccc(Br)cc2)Cc2c1ccc(O)c2O (stereo partly drawn)
pKi [2]: 7.28
pEC50 [1]: 6.45
pKi [3]: 5.68
Intrinsic activity [4]: 94%
Intrinsic activity [5]: 106%

NC[C@@H]1OC(c2cccc(O)c2)Cc2c1ccc(O)c2O (stereo partly drawn)
pKi [2]: 9.31
pEC50 [1]: 6.72
pKi [3]: 6.23
Intrinsic activity [4]: 111%

NC[C@@H]1OCCc2c1ccc(O)c2O
pKi [2]: 5.99
pEC50 [1]: 5.55
pKi [3]: 5.34
Activity [10]: 584
Activity [11]: 93
Activity [12]: 286
Intrinsic activity [4]: 96%

COc1ccc(CC2Cc3c(ccc(O)c3O)[C@H](CN)O2)cc1 (stereo partly drawn)
pKi [2]: 5.58
pEC50 [1]: < 5.00
pKi [3]: 5.57

NC[C@@H]1OC(CCc2ccccc2)Cc2c1ccc(O)c2O (stereo partly drawn)
pKi [2]: 6.61
pEC50 [1]: < 5.00
pEC50 [6]: 7.72
pKi [3]: 6.17
Intrinsic activity [5]: 76%
Intrinsic activity [9]: 78%

NC[C@@H]1OC(C2CCCCCCC2)Cc2c1ccc(O)c2O (stereo partly drawn)
pKi [2]: 7.05
pEC50 [1]: 6.12
pKi [3]: 6.47
Intrinsic activity [4]: 70%

COc1cccc(C2Cc3c(ccc(O)c3O)[C@H](CN)O2)c1 (stereo partly drawn)
pKi [2]: 6.51
pEC50 [1]: < 5.00
pKi [3]: 6.12
Intrinsic activity [5]: 107%

C#CCN(C)C[C@@H]1OC(C2CCCCC2)Cc2c1ccc(O)c2O (stereo partly drawn)
pKi [2]: 5.60
pEC50 [1]: < 5.00
pKi [3]: < 5.00

CC[C@@H]1Cc2c(ccc(O)c2O)[C@H](CN)O1
pKi [2]: 6.78
pEC50 [1]: 4.97
pKi [3]: 5.45
Intrinsic activity [4]: 81%
Intrinsic activity [5]: 89%
